A selection: hits, their analogues and other compounds. The true share with any hit is near 1.7%.
EP2 antag = blocks the human prostaglandin E2 receptor EP2. P43116. C6 glioma cells expressing human EP2, cAMP TR-FRET; cells stimulated with saturating PGE2. inhibition, % at 25 µM. 260,000 tested, 0.52% active. AID 1422;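 active = percent inhibition above 40 after rounding to a whole number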;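 note: rat C6 glioma host cells with rolipram phosphodiesterase inhibitor present; the protocol text gives 20 µM as final concentration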
Target sequence (P43116 whole entry, looked up): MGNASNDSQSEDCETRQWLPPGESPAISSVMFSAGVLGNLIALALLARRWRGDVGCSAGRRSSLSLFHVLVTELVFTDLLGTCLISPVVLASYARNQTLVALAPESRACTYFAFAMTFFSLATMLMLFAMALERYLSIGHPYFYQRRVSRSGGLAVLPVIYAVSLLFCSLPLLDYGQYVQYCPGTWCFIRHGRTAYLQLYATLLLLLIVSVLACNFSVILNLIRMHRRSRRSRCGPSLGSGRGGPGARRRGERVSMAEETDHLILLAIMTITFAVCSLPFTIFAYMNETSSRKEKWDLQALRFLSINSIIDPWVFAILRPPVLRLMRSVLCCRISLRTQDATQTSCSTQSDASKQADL
Hsp70 act = switches on Hsp70 transcription; activation, % at 10 µM; 200,000 tested, 0.04% active; HeLa Hsp70 promoter luciferase reporter, luminescence; scaled: vehicle 0, proteasome-inhibitor control 100%; AID 1203;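 active = activation above the mean across all tested compounds plus 3 SD, cutoff set per campaign, cut at about 5.5% in these data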;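 note: 100% = MG132 at 30 µM as the positive control and 0% = DMSO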
EP2 mod = modulators of human EP2 prostaglandin E2 receptor; EP2-expressing cells, cAMP HTRF FRET, PGE2 co-stimulation; induction, % at 25 µM; 260,000 tested, 0.83% active; P43116; AID 940;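 active = compounds whose cAMP rise, as percent of the full-agonist control response, exceeds 60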;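 note: rat C6 glioma line stably carrying human EP2 under a CMV promoter; the protocol text gives 20 µM as final concentration; 100% = response of wells given 1 µM PGE2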
Dynein transport = dynein cargo transport inhibition | 3617.4 mouse cells, GR-EGFP nuclear translocation imaging; test concentration mostly 20 µM; stimulated with dexamethasone, 1 µM; stronger effect = lower value | z-score, hits read low | 220,000 tested, 0.47% active;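 active = plate z-score of nuclear minus cytoplasmic receptor signal below a set negative limit, without overly bright fluorescence or cell loss, cut at about -3.5 in these data, passing the limit was not always enough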;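 note: z-score of nuclear minus cytoplasmic ring GR-EGFP intensity difference per well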
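Buffer or medium – tet-free medium with charcoal-stripped serum · Signal – automated 10x imaging of fixed Hoechst-stained cells · Also added – dexamethasone agonist, 1.0 µM final, for 30 min · Incubation – induction 48 h, compound 1 h, agonist 30 min · Read-out – GR-EGFP nuclear translocation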
EP2 confirm = human EP2 receptor cAMP induction, negative in counter-screens; shares compounds with EP2 mod; C6 glioma EP2 cells, cAMP HTRF induction; plus low (about EC15) PGE2 agonist; calls only at 20 µM (by protocol); 1,300 tested, 47% active; AID 1080;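 active = cAMP induction above 50% in the main assay while under 30% in all four parallel counter assays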;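 note: rat C6 glioma cells stably expressing human EP2 receptor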
Numbers without * were called inactive.

`CCCNC(=O)Cn1ncc2c3oc(C)cc3n(CC)c2c1=O` gave EP2 mod -27.
`Cc1ncccc1-c1cc2cccnc2n1CCC(=O)N1CCC(C(N)=O)CC1` gave EP2 antag 7 and EP2 mod -11.
`CCCN(C(=O)CSc1cc(-c2ccccc2)c2ccc(OC)cc2n1)C1CCS(=O)(=O)C1` (configuration not stated) gave EP2 antag 4, Hsp70 act 0, EP2 mod 33 and Dynein transport -1.1.
`COc1nc(C)c(CC(=O)NCc2cc(C)cc3c(C)c(C)[nH]c23)c(OC)n1` gave EP2 antag 3 and EP2 mod -72.
For CCOC(=O)CSc1nc(-c2ccccc2)nc2ccccc12 the results were EP2 antag 5, Hsp70 act 0, EP2 mod 70*, Dynein transport -0.77 and EP2 confirm active.
COc1ccc(-c2ncc(CNC3(c4ccc(OC)cc4)CC3)cn2)cc1 was read as EP2 antag 2 and EP2 mod -106.
Clc1ccc(-c2nc3ccccn3c2CN2CCCCC2)cc1 was read as EP2 antag -1, Hsp70 act 0, EP2 mod 66*, Dynein transport -1.3 and EP2 confirm inactive.
`CCSc1nc2c(c(=O)[nH]c(=O)n2C)n1Cc1ccc(Cl)cc1` gave EP2 antag 11, Hsp70 act -1, EP2 mod 66*, Dynein transport -0.094 and EP2 confirm inactive.
For N#Cc1c(NC(=S)NC(=O)c2cccs2)sc2c1CCCC2 the results were EP2 antag 30 and EP2 mod -58.
CSc1nc(-c2ccc(Cl)cc2)nn1S(=O)(=O)c1ccccc1 was read as EP2 antag 13, Hsp70 act 0, EP2 mod 85*, Dynein transport 0.22 and EP2 confirm active.
`CCC(c1nnnn1C(C)(C)C)N(Cc1ccco1)Cc1cc2cc(C)ccc2[nH]c1=O` (configuration not stated) gave EP2 antag 9 and EP2 mod 59.
CCCC(c1nnnn1C(C)(C)C)N(Cc1cccs1)Cc1cc2c(C)cc(C)cc2[nH]c1=O (configuration not stated) was read as EP2 antag 6 and EP2 mod 34.
`C=CCSc1nc2ccsc2c(=O)n1-c1ccccc1` gave EP2 antag 5, Hsp70 act 0, EP2 mod 68*, Dynein transport -0.27 and EP2 confirm inactive.
`CCOC(=O)c1cc2occc2n1CC(=O)N(C(C)C)C(C)C` gave EP2 antag 8 and EP2 mod -17.
`Cc1c(N=C2C=C(Br)C(=O)C(Br)=C2)c(=O)n(-c2ccccc2)n1C` gave EP2 antag 10, Hsp70 act 0, EP2 mod 15 and Dynein transport -0.042.
For CN1CCCN(C(=O)Cc2c(Cl)cccc2Cl)c2nc3ccccc3nc21 the results were EP2 antag 9, Hsp70 act 0, EP2 mod 70*, Dynein transport -1.2 and EP2 confirm active.
COc1cccc(OCC(=O)Nc2ccccc2-c2ccccc2)c1 was read as EP2 antag 13, Hsp70 act 0, EP2 mod 70*, Dynein transport -0.34 and EP2 confirm active.
CCOC(=O)c1c(CC(C)C)csc1N was read as EP2 antag 8, Hsp70 act 0, EP2 mod 72*, Dynein transport -1.1 and EP2 confirm inactive.
CCOc1ccc(-n2nc3c(=S)[nH]nc(C)c3c2C)cc1 was read as EP2 antag 21, Hsp70 act 0, EP2 mod 66*, Dynein transport -0.08 and EP2 confirm inactive.
`C=CCn1nc(-c2ccccc2)c(N2CCCCC2)cc1=O` gave EP2 antag 1, Hsp70 act 0, EP2 mod -11 and Dynein transport -0.049.
Cc1cc(C)nc(SCc2ccc(C(=O)Nc3nccs3)cc2)n1 was read as EP2 antag 7 and EP2 mod -45.
N#Cc1c(-c2c(Cl)cccc2Cl)noc1/C=C/Nc1ccc(C(=O)O)cc1 was read as EP2 antag 5, Hsp70 act 0, EP2 mod 68*, Dynein transport -0.16 and EP2 confirm active.
`COc1ccc(CNC2CCCC2)c(OC)c1OC` gave EP2 antag 11, Hsp70 act 0, EP2 mod 49 and Dynein transport -1.1.

Assay outcomes deposited in PubChem BioAssay by several laboratories.
